Reference: ChEMBL document CHEMBL1765047, “Synthesis and in vivo evaluation of (S)-6-(4-fluorophenoxy)-3-((1-[11C]methylpiperidin-3-yl)methyl)-2-o-tolylquinazolin-4(3H)-one, a potential PET tracer for growth hormone secretagogue receptor (GHSR)” (Bioorg Med Chem, 2011)

Assays:
Hippocampus [1] = assay: Drug uptake in CD1 mouse hippocampus at 0.1 mCi, iv after 10 mins by gamma scintillation counting; type: ADME, organism-based; settings: in vivo
Summary of the method: (§1)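 Baseline regional brain study in male CD1 mice (23-28 g) injected via tail vein with 0.1 mCi tracer in 0.2 mL saline (~4000 mCi/μmol). Killed at 10, 30, 60 or 90 min; brain regions dissected on ice, weighed and gamma-counted with injectate standards. Reported as %ID/g tissue, mean ± SD, n=3.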

Lung [2] = assay: Drug uptake in CD1 mouse lung at 0.1 mCi, iv after 90 mins by gamma scintillation counting; type: ADME, organism-based; settings: in vivo, 1.5 h
Summary of the method: (§2)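 Baseline whole-body distribution in male CD1 mice (23-28 g). Tracer 0.1 mCi in 0.2 mL saline (~4000 mCi/μmol) into lateral tail vein. Cervical dislocation at 10, 30 or 90 min; organs dissected on ice, weighed, gamma-counted alongside injectate aliquots as standards. Reported as %ID/g tissue, mean ± SD, n=5.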

[3] = Drug uptake in CD1 mouse adrenal at 0.1 mCi, iv after 90 mins by gamma scintillation counting; type: ADME, organism-based, Adrenal gland; settings: in vivo, 1.5 h; summary of the method: as §2
Liver [4] = assay: Drug uptake in CD1 mouse liver at 0.1 mCi, iv after 90 mins in presence of (S)-6-(4-Fluorophenoxy)-3-(piperidin-3-ylmethyl)-2-o-tolylquinazolin-4(3H)-one; type: ADME, organism-based; settings: in vivo, 1.5 h
Summary of the method: (§3)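 Blockade arm: male CD1 mice (23-28 g) given 1 mg/kg blocker s.c. in saline/alcohol 9:1, or vehicle alone, 15 min before tail-vein tracer (0.1 mCi in 0.2 mL saline, ~4000 mCi/μmol). Killed by cervical dislocation at 90 min; organs dissected on ice, weighed, gamma-counted against injectate standards; %ID/g tissue, mean ± SD, n=5.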

[5] = Drug uptake in CD1 mouse testis at 0.1 mCi, iv after 30 mins by gamma scintillation counting; type: ADME, organism-based; settings: in vivo, 0.5 h; summary of the method: as §2
Hypothalamus [6] = assay: Drug uptake in CD1 mouse hypothalamus at 0.1 mCi, iv after 30 mins by gamma scintillation counting; type: ADME, organism-based; settings: in vivo, 0.5 h; summary of the method: as §1
[7] = Drug uptake in CD1 mouse adrenal at 0.1 mCi, iv after 10 mins by gamma scintillation counting; type: ADME, organism-based, Adrenal gland; settings: in vivo; summary of the method: as §2
Liver [8] = assay: Drug uptake in CD1 mouse liver at 0.1 mCi, iv after 30 mins by gamma scintillation counting; type: ADME, organism-based; settings: in vivo, 0.5 h; summary of the method: as §2
Hypothalamus [9] = assay: Drug uptake in CD1 mouse hypothalamus at 0.1 mCi, iv after 90 mins by gamma scintillation counting; type: ADME, organism-based; settings: in vivo, 1.5 h; summary of the method: as §1
Heart [10] = assay: Drug uptake in CD1 mouse heart at 0.1 mCi, iv after 90 mins by gamma scintillation counting; type: ADME, organism-based; settings: in vivo, 1.5 h; summary of the method: as §2
Heart [11] = assay: Drug uptake in CD1 mouse heart at 0.1 mCi, iv after 10 mins by gamma scintillation counting; type: ADME, organism-based; settings: in vivo; summary of the method: as §2
Cortex = assay: Drug uptake in CD1 mouse cortex at 0.1 mCi, iv after 90 mins by gamma scintillation counting; type: ADME, organism-based; settings: in vivo, 1.5 h; summary of the method: as §1
Hippocampus [12] = assay: Drug uptake in CD1 mouse hippocampus at 0.1 mCi, iv after 90 mins by gamma scintillation counting; type: ADME, organism-based; settings: in vivo, 1.5 h; summary of the method: as §1
Brain [13] = assay: Drug uptake in CD1 mouse brain at 0.1 mCi, iv after 10 mins by gamma scintillation counting; type: ADME, organism-based; settings: in vivo; summary of the method: as §1
Muscle tissue [14] = assay: Drug uptake in CD1 mouse muscle at 0.1 mCi, iv after 90 mins by gamma scintillation counting; type: ADME, organism-based; settings: in vivo, 1.5 h; summary of the method: as §2
Brain [15] = assay: Drug uptake in CD1 mouse brain at 0.1 mCi, iv after 90 mins by gamma scintillation counting; type: ADME, organism-based; settings: in vivo, 1.5 h; summary of the method: as §1
Lung [16] = assay: Drug uptake in CD1 mouse lung at 0.1 mCi, iv after 30 mins by gamma scintillation counting; type: ADME, organism-based; settings: in vivo, 0.5 h; summary of the method: as §2
Heart [17] = assay: Drug uptake in CD1 mouse heart at 0.1 mCi, iv after 90 mins in presence of (S)-6-(4-Fluorophenoxy)-3-(piperidin-3-ylmethyl)-2-o-tolylquinazolin-4(3H)-one; type: ADME, organism-based; settings: in vivo, 1.5 h; summary of the method: as §3
Hypothalamus [18] = assay: Drug uptake in CD1 mouse hypothalamus at 0.1 mCi, iv after 10 mins by gamma scintillation counting; type: ADME, organism-based; settings: in vivo; summary of the method: as §1
[19] = Lipophilicity, log D of the compound; type: physicochemical; settings: octanol/water
Summary of the method: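 Computed in silico rather than measured experimentally, for pH 7.4 (log D7.4), using a log P/log D prediction program.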

Lung [20] = assay: Drug uptake in CD1 mouse lung at 0.1 mCi, iv after 10 mins by gamma scintillation counting; type: ADME, organism-based; settings: in vivo; summary of the method: as §2
[21] = Drug uptake in CD1 mouse adrenal at 0.1 mCi, iv after 90 mins in presence of (S)-6-(4-Fluorophenoxy)-3-(piperidin-3-ylmethyl)-2-o-tolylquinazolin-4(3H)-one; type: ADME, organism-based, Adrenal gland; settings: in vivo, 1.5 h; summary of the method: as §3
[22] = Drug uptake in CD1 mouse testis at 0.1 mCi, iv after 90 mins in presence of (S)-6-(4-Fluorophenoxy)-3-(piperidin-3-ylmethyl)-2-o-tolylquinazolin-4(3H)-one; type: ADME, organism-based; settings: in vivo, 1.5 h; summary of the method: as §3
Muscle tissue [23] = assay: Drug uptake in CD1 mouse muscle at 0.1 mCi, iv after 10 mins by gamma scintillation counting; type: ADME, organism-based; settings: in vivo; summary of the method: as §2

**Q.** What does the source list for `Cc1ccccc1-c1nc2ccc(Oc3ccc(F)cc3)cc2c(=O)n1C[C@H]1CCCN([11CH3])C1`?
**A.** Drug uptake (Hippocampus [1]): 0.6 % ID/g; Drug uptake (Lung [2]): 14.74 % ID/g; Drug uptake [3]: 7.87 % ID/g; Drug uptake (Liver [4]): 14.77 % ID/g; Drug uptake [5]: 1.39 % ID/g; Drug uptake (Hypothalamus [6]): 0.58 % ID/g; Drug uptake [7]: 15.57 % ID/g; Drug uptake (Liver [8]): 14.6 % ID/g; Drug uptake (Hypothalamus [9]): 0.86 % ID/g; Drug uptake (Heart [10]): 2.94 % ID/g; Drug uptake (Heart [11]): 5.11 % ID/g; Drug uptake (Cortex): 0.66 % ID/g; Drug uptake (Hippocampus [12]): 0.65 % ID/g; Drug uptake (Brain [13]): 0.54 % ID/g; Drug uptake (Muscle tissue [14]): 2.09 % ID/g; Drug uptake (Brain [15]): 0.54 % ID/g; Drug uptake (Lung [16]): 24.02 % ID/g; Drug uptake (Heart [17]): 3.74 % ID/g; Drug uptake (Hypothalamus [18]): 0.56 % ID/g; logD [19]: 4.1; Drug uptake (Lung [20]): 26.44 % ID/g; Drug uptake [21]: 10.02 % ID/g; Drug uptake [22]: 2.25 % ID/g; Drug uptake (Muscle tissue [23]): 3.79 % ID/g
